According to PubChem BioAssay:
Results filed as inconclusive are left out.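 Rule for the calls, unless noted: active = growth inhibition above 25% in both replicates, a cutoff set 3 SD above the mean; inconclusive = above 25% in only one replicate; inactive = the rest.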

Assays:
[1] = OD615 S. cerevisiae growth inhibition, permissive medium, pilot counter-assay, permissive growth control for S. cerevisiae lifespan shortening project (AID 705); settings: OD615, 24 h, at 10 µM, hits give high values
Procedure, shortened: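 Material: engineered DeaD yeast; compound dosing: one dose 10 µM, DMSO 0.25% final; measure: yeast growth inhibition indicated by reduced 24 h OD615; detection: OD615 turbidity read; incubation: cells pre-grown 4 h, then 24 h compound exposure, 30 °C humidified; medium: permissive synthetic complete medium with raffinose and galactose carbon sources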

[2] = Restrictive medium S. cerevisiae growth inhibition, OD615, pilot screen of yeast lifespan reduction project, restrictive growth control (AID 706;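 active = growth inhibition above a set limit, 3 SD over mean compound inhibition, in both replicates, cut at about 43% in these data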;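 note: modified DeaD lifespan yeast strain shifted to restrictive glucose medium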); settings: OD615, 48 h, at 10 µM, hits give high values
Procedure, shortened: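 material = engineered S. cerevisiae DeaD strain | medium = glucose-based CSMM-D restrictive medium | times = 4 h pre-incubation, 48 h exposure at 30 °C | technique = OD615 absorbance reading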

[3] = viability gain of MRP-1-high H69AR cells under doxorubicin, pilot screen, MRP-1 activator project, CellTiter-Glo, duplicate (AID 807;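 active = viability increase at or above a cutoff of the median across tested compounds plus 3 SD, cut at about 8.5% in these data, passing the limit was not always enough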;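 note: compound pretreatment 18-22 h then 72 h combined with doxorubicin; 0% = doxorubicin alone and 100% = vehicle without doxorubicin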); settings: H69AR viability with doxorubicin, CellTiter-Glo luminescence; at 10 µM; hits give high values
[4] = growth suppression of beta-catenin knockout HCT116, pilot screen, human colon tumor cells (AID 823;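 active = cell viability at or below a set limit in both duplicate runs, the limit being the all-compound median minus 4 SD, cut at about 23% in these data, passing the limit was not always enough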;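 note: 0% = wells killed by 20 µM Hyamine and 100% = untreated DMSO cell wells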); settings: CellTiter-Glo, 60 h, at 10 µM, hits give low values
[5] = growth suppression of PTEN-deleted HCT116, pilot screen, cell-based, HCT116 clonal line, CellTiter-Glo (AID 824;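 active = viability at or below 27.92% in each of two runs, the all-compound median minus 4 SD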;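 note: 0% = 20 µM Hyamine control and 100% = vehicle cell control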); settings: 60 h, at 10 µM, hits give low values
[6] = inhibitors of the yeast RAM network, pilot screen, dse1pr::URA3 reporter, 5-FOA selection (AID 869;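 active = inhibition over a set limit, the all-compound mean plus 3 SD, in both replicate runs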;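 note: 0% = DMSO wells with no growth and 100% = 10 µM 1-NA-PP1 with full growth; RAM network block rescues cells from 5-FOA so hits raise OD615 growth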); settings: S. cerevisiae dse1pr::URA3 5-FOA growth, OD615, 2 d; at 10 µM; hits give high values; strain carries analog-sensitive mutant Cbk1 kinase
[7] = RAM signaling pathway blockade in yeast – S. cerevisiae, Pdr1DBD-CYC8 efflux-inhibited sensitized strain, primary screen (AID 1298;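 active = RAM network inhibition above 8.4% in each of two replicates, 3 SD over the compound average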;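 note: 0% = DMSO untreated cells without growth and 100% = 10 µM 1-NA-PP1 full growth; higher means more yeast growth rescued from 5-FOA killing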); settings: S. cerevisiae cbk1-as DSE1-URA3 strain, 5-FOA growth OD615, 2 d; at 50 µM; hits give high values

COC(=O)C(C)Sc1nnc(Cc2cc(=O)[nH]c(=O)[nH]2)n1-c1ccc(OC)cc1 (configuration not stated)
inactive: growth inhibition [1] 8.07% | growth inhibition [2] 4.31% | viability increase [3] 0.81% | viability [4] 106% | viability [5] 101% | inhibition [6] 1.41% | RAM network inhibition [7] 2.47%

CCSc1nnc(NC(=O)CC)s1
inactive: growth inhibition [1] -14.2% | growth inhibition [2] -13.4% | viability increase [3] 1.42% | viability [4] 106% | viability [5] 99% | inhibition [6] 1.21% | RAM network inhibition [7] -0.32%

COC(=O)CC1=C(C)C(=O)CC2C(C)(C)CCCC12C (configuration not stated)
inactive: growth inhibition [1] 4.86% | growth inhibition [2] -8.22% | viability increase [3] 1.01% | viability [4] 85.6% | viability [5] 94% | inhibition [6] 1.27% | RAM network inhibition [7] 4.48%

COC(=O)c1sc(NC(=O)C2CCCCC2C(=O)O)c(C(=O)OC)c1C (configuration not stated)
inactive: growth inhibition [1] -5.95% | growth inhibition [2] 0.13% | viability increase [3] -2.78% | viability [4] 104% | viability [5] 94.6% | inhibition [6] 2.49% | RAM network inhibition [7] 6.27%

O=C(CCNS(=O)(=O)c1cccc2nonc12)NCc1cccs1
inactive: growth inhibition [1] -0.555% | growth inhibition [2] -14.2% | viability increase [3] -1.88% | viability [4] 96.3% | viability [5] 89.1% | inhibition [6] 2.46% | RAM network inhibition [7] 1.92%

Cc1noc(C)c1S(=O)(=O)N(CC(=O)NCc1ccc2c(c1)OCO2)c1ccc(C(C)C)cc1
inactive: growth inhibition [1] -13.7% | growth inhibition [2] -8.46% | viability increase [3] -2.92% | viability [4] 82.7% | viability [5] 76.2% | inhibition [6] -0.54% | RAM network inhibition [7] 6.57%

COc1ccc(C2CC(c3ccccc3C)n3nc(N)nc3N2)cc1 (configuration not stated)
inactive: growth inhibition [1] 1.94% | growth inhibition [2] 17.8% | viability increase [3] 0.56% | viability [4] 96.1% | viability [5] 87.6% | inhibition [6] 2.3% | RAM network inhibition [7] 1.89%

COc1ccc(S(=O)(=O)N2CCC(C(=O)NCCC3=CCCCC3)CC2)cc1OC
inactive: growth inhibition [1] -5.45% | growth inhibition [2] -0.575% | viability increase [3] -0.8% | viability [4] 96.2% | viability [5] 96.9% | inhibition [6] 1.67% | RAM network inhibition [7] 4.24%

O=C(CCS(=O)CCC(=O)NCc1ccccc1)NCc1ccccc1
inactive: growth inhibition [1] -2.28% | growth inhibition [2] 6.21% | viability increase [3] -0.32% | viability [4] 97.9% | viability [5] 102% | inhibition [6] 0.92% | RAM network inhibition [7] 4.15%

Cc1cccc(C(=O)N2CCN(Cc3ccc4c(c3)OCO4)CC2)c1
inactive: growth inhibition [1] -10.7% | growth inhibition [2] -4.2% | viability increase [3] -1.3% | viability [4] 111% | viability [5] 95.7% | inhibition [6] -0.065% | RAM network inhibition [7] 4.6%

COc1ccc(CN2C(=O)CCC2(C)C(=O)NC2CCCC2)c(OC)c1 (configuration not stated)
inactive: growth inhibition [1] -5.04% | growth inhibition [2] -4.46% | viability increase [3] 0.91% | viability [4] 105% | viability [5] 101% | inhibition [6] 0.71% | RAM network inhibition [7] 2.04%

CCN(CC)CC(=O)Nc1cc(C)c2c(=O)oc3ccccc3c2n1
inactive: growth inhibition [1] -15.1% | growth inhibition [2] -19.2% | viability increase [3] -3.1% | viability [4] 96.1% | viability [5] 91.6% | inhibition [6] 1.04% | RAM network inhibition [7] 6.81%

CCC(C)NC(=O)C(Cc1ccccc1)n1cccc1 (configuration not stated)
inactive: growth inhibition [1] -9.66% | growth inhibition [2] -6.93% | viability increase [3] 0.42% | viability [4] 101% | viability [5] 88.4% | inhibition [6] -0.195% | RAM network inhibition [7] 3%

O=C(Cn1c(N2CCN(c3ccccc3)CC2)nc2ccccc21)c1ccccc1
inactive: growth inhibition [1] -10.3% | growth inhibition [2] -9.96% | viability increase [3] -3.76% | viability [4] 84.3% | viability [5] 93.6% | inhibition [6] 2.6% | RAM network inhibition [7] 4.62%

CC(CCc1ccco1)NC(=O)Cn1ncc2c(=O)oc3ccccc3c21 (configuration not stated)
inactive: growth inhibition [1] -15.7% | growth inhibition [2] -12.5% | viability increase [3] -3.03% | viability [4] 105% | viability [5] 93.7% | inhibition [6] 1.96% | RAM network inhibition [7] 5.79%

CN1CCN(S(=O)(=O)c2cccc(S(=O)(=O)c3ccc(Cl)c(Cl)c3)c2)CC1
inactive: growth inhibition [1] -1.71% | growth inhibition [2] -7.33% | viability increase [3] -2.58% | viability [4] 91.1% | viability [5] 83.7% | inhibition [6] 0.59% | RAM network inhibition [7] 4.5%

CCc1ccc(C(=O)NCc2cccs2)s1
inactive: growth inhibition [1] -5.71% | growth inhibition [2] 4.03% | viability increase [3] 1.53% | viability [4] 104% | viability [5] 97.1% | inhibition [6] 0.715% | RAM network inhibition [7] -1.7%

O=C(NCCN1CCN(C(=O)Nc2ccccc2)CC1)Nc1ccccc1
inactive: growth inhibition [1] -18.1% | growth inhibition [2] -32.9% | viability increase [3] -0.62% | viability [4] 107% | viability [5] 94.8% | inhibition [6] 1.63% | RAM network inhibition [7] 3%

Cn1c(Cn2c(=O)sc3ccccc32)nnc1SCC(=O)N1CCCc2ccccc21
inactive: growth inhibition [1] -4.97% | growth inhibition [2] 0.455% | viability increase [3] -3.71% | viability [4] 96.5% | viability [5] 95.1% | inhibition [6] 1.82% | RAM network inhibition [7] 6.16%

CC(C)C(=O)Nc1nnc(-c2ccccc2)o1
inactive: growth inhibition [1] -5.24% | growth inhibition [2] -0.51% | viability increase [3] -2.2% | viability [4] 102% | viability [5] 101% | inhibition [6] 0.64% | RAM network inhibition [7] -0.68%

O=C(CSc1nc2ccccc2c(=O)n1-c1ccccc1)N1CCN(CCO)CC1
inactive: growth inhibition [1] -8.67% | growth inhibition [2] -3.58% | viability increase [3] -2.9% | viability [4] 99.5% | viability [5] 98.6% | inhibition [6] 0.595% | RAM network inhibition [7] 1.04%

COCCCN1Cc2cccc(C(=O)O)c2C1=O
inactive: growth inhibition [1] 1.16% | growth inhibition [2] 4.03% | viability increase [3] -2.13% | viability [4] 103% | viability [5] 102% | inhibition [6] 0.525% | RAM network inhibition [7] 7.02%

CCOC(=O)c1cccc(NC(=O)C2CCCN2S(=O)(=O)c2cccc3cccnc23)c1 (configuration not stated)
inactive: growth inhibition [1] -9.1% | growth inhibition [2] -2.39% | viability increase [3] -3.02% | viability [4] 92% | viability [5] 89.8% | inhibition [6] 1.41% | RAM network inhibition [7] -1.53%

COC(=O)C1C(=O)c2c([nH]c(C(=O)OC3CCCCC3)c2C)CC1C (configuration not stated)
inactive: growth inhibition [1] -2.87% | growth inhibition [2] 2.14% | viability increase [3] 2.69% | viability [4] 107% | viability [5] 104% | inhibition [6] 0.105% | RAM network inhibition [7] 2.04%

CCOC(=O)c1c(NC(=O)c2cccs2)sc2c1CCCC2
inactive: growth inhibition [1] -6.96% | growth inhibition [2] -21.1% | viability increase [3] -4.82% | viability [4] 101% | viability [5] 83.5% | inhibition [6] 3.56% | RAM network inhibition [7] 8%

Cn1c(=O)c2c(nc(OCc3ccccc3)n2C)n(C)c1=O
inactive: growth inhibition [1] -2.8% | growth inhibition [2] -0.39% | viability increase [3] 3.09% | viability [4] 100% | viability [5] 98.3% | inhibition [6] -0.115% | RAM network inhibition [7] 0.26%

Cc1ccc(-n2c(SCC(=O)NCC3CCCO3)nc3c(c2=O)SCC3)cc1 (configuration not stated)
inactive: growth inhibition [1] -10.7% | growth inhibition [2] -16.9% | viability increase [3] -1.96% | viability [4] 100% | viability [5] 96.7% | inhibition [6] 3.09% | RAM network inhibition [7] 2.18%

CC(C)c1ccc2c(c1)C(=O)NC(C)(C)C2
inactive: growth inhibition [1] -8.81% | growth inhibition [2] -11.3% | viability increase [3] -2.07% | viability [4] 116% | viability [5] 97.8% | inhibition [6] 1.88% | RAM network inhibition [7] 4.27%

Cc1nc2c(c(C)nn2-c2ccccc2)c(C)c1Cl
inactive: growth inhibition [1] -4.98% | growth inhibition [2] -5.5% | viability increase [3] -2.73% | viability [4] 88.6% | viability [5] 87.9% | inhibition [6] 3.09% | RAM network inhibition [7] 2.46%

CCOC(=O)C1CCCN(c2c(Nc3cccc(C)c3)c(=O)c2=O)C1 (configuration not stated)
inactive: growth inhibition [1] -6.7% | growth inhibition [2] 2.08% | viability increase [3] -2.71% | viability [4] 104% | viability [5] 93.2% | inhibition [6] -0.555% | RAM network inhibition [7] 2.72%

COc1ccccc1CNC(=O)C1CCN(S(=O)(=O)c2cccc3cccnc23)CC1
inactive: growth inhibition [1] 5.11% | growth inhibition [2] 0.02% | viability increase [3] -1.41% | viability [4] 108% | viability [5] 97.2% | inhibition [6] -0.9% | RAM network inhibition [7] -0.93%

O=C(O)Cn1ncc2c1-c1ccoc1CC2
inactive: growth inhibition [1] -0.31% | growth inhibition [2] 2.4% | viability increase [3] -0.14% | viability [4] 106% | viability [5] 96.6% | inhibition [6] 2.17% | RAM network inhibition [7] 0.47%

CCOC(=O)N1CCN(c2c(Nc3ccc4c(c3)OCCO4)c(=O)c2=O)CC1
inactive: growth inhibition [1] 4.17% | growth inhibition [2] 4.07% | viability increase [3] -1.02% | viability [4] 105% | viability [5] 105% | inhibition [6] 1.1% | RAM network inhibition [7] 2.05%

Clc1ccc(C2CC(c3cccs3)n3ncnc3N2)cc1Cl (configuration not stated)
inactive: growth inhibition [1] -2.88% | growth inhibition [2] 29.1% | viability increase [3] -5.77% | viability [4] 80.2% | viability [5] 72.9% | inhibition [6] 0.94% | RAM network inhibition [7] -1.53%

Cc1ccc(-n2c(SCC(=O)Nc3cc(C)on3)nc3c(c2=O)SC(C)C3)cc1 (configuration not stated)
inactive: growth inhibition [1] -1.77% | growth inhibition [2] -14.4% | viability increase [3] -2.56% | viability [4] 87.5% | viability [5] 88.4% | inhibition [6] 0.5% | RAM network inhibition [7] 2.13%

CCOc1ccc(-c2cc(CCCC(=O)NCc3ccco3)no2)cc1
inactive: growth inhibition [1] -2.19% | growth inhibition [2] -4.02% | viability increase [3] -2.79% | viability [4] 86.5% | viability [5] 88% | inhibition [6] 0.22% | RAM network inhibition [7] 1.77%
